Blank lines part the entries; values can stand above or below the compound they belong to. Calls of active or inactive are those of the source.
What was measured:
[1] = biological target: D(2) dopamine receptor (Rattus norvegicus) (UniProt P61169); test: Binding affinity towards dopamine receptor D2 at 1.0 uM concentration
Summary of the method: (§1)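 Rat brain crude synaptic membranes in 20 mM NaHEPES pH 7.5. Ligands: α1 cortex […] 0.4 nM, nonspecific with (-)-NE 100 μM, 30 min at 25 °C. […] D2 striatum [3H]spiperone 0.05 nM with (+)-butaclamol 1 μM, 45 min at 37 °C. S1 cortex [3H]5-HT 1 nM plus glutathione and MgCl2, with 5-HT 10 μM, 20 min at 37 °C. […] Samples filtered on GF/B and counted.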

[2] = biological target: Sodium-dependent dopamine transporter (Rattus norvegicus, UniProt P23977); test: Inhibition of the uptake of tritiated dopamine (DA) in rat synaptosomes; format: subcellular, Brain
[3] = biological target: D(1A) dopamine receptor (Rattus norvegicus) (UniProt P18901); test: Binding affinity towards Dopamine receptor D1 at 1.0 uM concentration; summary of the method: as §1
[4] = biological target: Adrenergic receptor alpha-2 (Rattus norvegicus) (UniProt P22086+P19328+P22909); test: Binding affinity towards alpha-2 adrenergic receptor at 1.0 uM concentration; format: protein assay
Mus musculus [5] = organism: Mus musculus; test: Gross behavioral effects ascertained in mice; W indicates weak stimulant or depressant activity of little significance.; format: functional, organism-based
Summary of the method: (§2)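 Male Swiss Webster mice, 18–24 g, three per dose, given ip doses of 1, 3, 10, 30, 100 and 300 mg/kg. Observed for gross behavior and held for 4 days. Scored as weak (W), stimulant (S), depressant (D) or convulsant (C).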

[6] = biological target: Adrenergic receptor alpha-1 (Rattus norvegicus) (UniProt P15823+P23944+P43140); test: Binding affinity towards alpha-1 adrenergic receptor at 1.0 uM concentration; format: protein assay; summary of the method: as §1
Mus musculus [7] = organism: Mus musculus; test: Antagonism of tetrabenazine (TBZ)-induced depression measured in mice by motor activity; format: functional
Summary of the method: (§3)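 Nonfasted male Swiss Webster mice, 18–24 g, ten per dose level and in saline controls. Test compound given ip 30 min before tetrabenazine 32 mg/kg ip; dose expressed as free base. Motor activity and ptosis scored. Control response ≤90% corrected by Abbott's formula.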

[8] = biological target: Muscarinic acetylcholine receptor (Rattus norvegicus) (UniProt P08482+P08483+P08485+P08911+P10980); test: Binding affinity towards Muscarinic acetylcholine receptor at 1.0 uM concentration; format: protein assay
Mus musculus [9] = organism: Mus musculus; test: Antagonism of tetrabenazine (TBZ)-induced depression in mice measured for ptosis; format: functional; summary of the method: as §3
[10] = biological target: Norepinephrine transporter (Rattus norvegicus, UniProt Q9WTR4); test: Inhibition of uptake of tritiated norepinephrine (NE) in rat synaptosomes; format: subcellular, Brain
[11] = biological target: T1, Adrenergic receptor alpha-1 (Rattus norvegicus, UniProt P15823+P23944+P43140); test: Binding affinity towards alpha-1 adrenergic receptor; format: protein assay
T1 sequence (P15823 whole entry): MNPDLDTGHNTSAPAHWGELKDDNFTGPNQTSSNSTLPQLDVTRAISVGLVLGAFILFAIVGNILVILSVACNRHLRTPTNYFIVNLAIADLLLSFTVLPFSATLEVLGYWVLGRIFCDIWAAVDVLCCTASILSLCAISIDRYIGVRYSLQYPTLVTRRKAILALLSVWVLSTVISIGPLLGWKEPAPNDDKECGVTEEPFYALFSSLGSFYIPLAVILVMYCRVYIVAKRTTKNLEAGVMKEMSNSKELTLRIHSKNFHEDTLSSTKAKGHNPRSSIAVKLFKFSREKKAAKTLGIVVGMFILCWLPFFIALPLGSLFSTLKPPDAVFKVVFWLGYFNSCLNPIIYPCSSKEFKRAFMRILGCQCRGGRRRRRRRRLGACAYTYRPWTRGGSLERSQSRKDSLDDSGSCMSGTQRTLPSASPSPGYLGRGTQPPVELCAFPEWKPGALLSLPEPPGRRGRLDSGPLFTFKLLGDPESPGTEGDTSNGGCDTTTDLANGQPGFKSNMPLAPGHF
T1 sequence (P23944 whole entry): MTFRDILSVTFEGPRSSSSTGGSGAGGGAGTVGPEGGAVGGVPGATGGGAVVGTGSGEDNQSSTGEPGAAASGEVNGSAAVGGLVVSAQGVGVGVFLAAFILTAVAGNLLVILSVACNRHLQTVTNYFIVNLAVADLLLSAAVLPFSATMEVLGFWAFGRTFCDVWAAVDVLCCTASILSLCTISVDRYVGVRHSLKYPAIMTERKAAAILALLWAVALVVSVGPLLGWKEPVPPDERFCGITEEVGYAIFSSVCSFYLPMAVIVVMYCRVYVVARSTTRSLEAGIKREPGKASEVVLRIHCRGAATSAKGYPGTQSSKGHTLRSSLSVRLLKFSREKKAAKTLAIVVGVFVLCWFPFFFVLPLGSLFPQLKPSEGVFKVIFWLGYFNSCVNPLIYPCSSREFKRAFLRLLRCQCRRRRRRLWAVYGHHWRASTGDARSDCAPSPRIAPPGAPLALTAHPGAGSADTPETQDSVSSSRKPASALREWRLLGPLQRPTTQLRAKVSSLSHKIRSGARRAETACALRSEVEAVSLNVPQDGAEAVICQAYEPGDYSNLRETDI
T1 sequence (P43140 whole entry): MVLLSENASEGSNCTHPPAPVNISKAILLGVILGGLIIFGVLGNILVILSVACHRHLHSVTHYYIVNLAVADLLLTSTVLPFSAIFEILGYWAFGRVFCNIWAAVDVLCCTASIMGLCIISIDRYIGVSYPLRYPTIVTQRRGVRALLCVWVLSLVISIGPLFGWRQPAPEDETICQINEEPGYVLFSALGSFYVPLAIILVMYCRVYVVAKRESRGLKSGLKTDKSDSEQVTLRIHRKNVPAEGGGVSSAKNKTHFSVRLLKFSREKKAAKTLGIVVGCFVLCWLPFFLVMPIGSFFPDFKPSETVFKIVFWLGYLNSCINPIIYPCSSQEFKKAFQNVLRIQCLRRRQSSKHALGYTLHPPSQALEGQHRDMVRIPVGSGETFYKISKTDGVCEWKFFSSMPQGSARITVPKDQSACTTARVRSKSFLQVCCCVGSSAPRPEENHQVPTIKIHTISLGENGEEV

D(2) dopamine receptor = D(2) dopamine receptor (Rattus norvegicus, UniProt P61169); test: Binding affinity towards Dopamine receptor D2
[12] = biological target: Serotonin 2 (5-HT2) receptor (Rattus norvegicus, UniProt P30994+P08909+P14842); test: Binding affinity towards 5-hydroxytryptamine 2 receptor; format: protein assay
[13] = biological target: Serotonin 1 (5-HT1) receptor (Rattus norvegicus, UniProt P28564+P30940+P19327+P28565); test: Binding affinity towards serotonin S1 receptor; format: protein assay; summary of the method: as §1
D(1A) dopamine receptor = D(1A) dopamine receptor (Rattus norvegicus, UniProt P18901); test: Binding affinity towards Dopamine receptor D1
[14] = biological target: Sodium-dependent serotonin transporter (Rattus norvegicus) (UniProt P31652); test: Inhibition of tritiated serotonin(5-HT) uptake at 0.1 uM concentration; format: functional
Summary of the method: (§4)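 Male Wistar rat brain synaptosomes (P2 fraction): hypothalamus for NE, striatum for DA, cerebral cortex for 5-HT. Buffer is Tris- or HEPES-buffered salt medium with glucose, ascorbate and nialamide, pH 7.4 at 37 °C. Preincubated 10 min at 37 °C with compound. Uptake started with [3H]NE 100–300 nM, [3H]DA 50–300 nM or [3H]5-HT 100–200 nM, incubated 3 min (DA) or 6–10 min (NE, 5-HT). Blanks held on ice. Filtered, counted by scintillation.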

Rattus norvegicus [15] = organism: Rattus norvegicus; test: Ability to inhibit the uptake of tritiated norepinephrine (NE) at 0.1 uM concentration; format: functional; summary of the method: as §4
[16] = biological target: Sodium-dependent dopamine transporter (Rattus norvegicus) (UniProt P23977); test: Inhibition of tritiated dopamine (DA) uptake at 0.1 uM concentration; format: functional; summary of the method: as §4
[17] = biological target: Norepinephrine transporter (Rattus norvegicus) (UniProt Q9WTR4); test: Ability to inhibit the uptake of [3H]norepinephrine (NE) 0.1 uM concentration at rat brain synaptosomes; format: functional, subcellular; summary of the method: as §4
Rattus norvegicus [18] = organism: Rattus norvegicus; test: Ability to inhibit the uptake of tritiated dopamine (DA) 1 uM concentration; format: functional
Summary of the method: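 Rat brain synaptosomal [3H]dopamine uptake: striatal P2 fraction, test compound at 1.00 μM. Preincubated at 37 °C, then 50–300 nM [3H]DA for 3 min. Blanks on ice. Filtration and scintillation counting; percent inhibition of control uptake.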

[19] = biological target: Sodium-dependent serotonin transporter (Rattus norvegicus) (UniProt P31652); test: Ability to inhibit the uptake of [3H]- serotonin(5-HT) 0.1 uM concentration at rat brain synaptosomes; format: functional, subcellular; summary of the method: as §4
Mus musculus [20] = test: Ability to antagonise intraperitoneal dose; inactive (<10% antagonism) at 30 mg/kg is represented as I-30.; format: functional, organism-based; parameters: dose 30 mg/kg; summary of the method: as §3
Mus musculus [21] = organism: Mus musculus; test: Gross behavioral effects ascertained in mice; C indicates overt convulsant; format: functional, organism-based; summary of the method: as §2
Mus musculus [22] = test: Ability to antagonise intraperitoneal dose; inactive (<10% antagonism) at 30 mgjkg is represented as I-30.; format: functional, organism-based; summary of the method: as §3

Sodium-dependent serotonin transporter (Rattus norvegicus), sequence (P31652 whole entry): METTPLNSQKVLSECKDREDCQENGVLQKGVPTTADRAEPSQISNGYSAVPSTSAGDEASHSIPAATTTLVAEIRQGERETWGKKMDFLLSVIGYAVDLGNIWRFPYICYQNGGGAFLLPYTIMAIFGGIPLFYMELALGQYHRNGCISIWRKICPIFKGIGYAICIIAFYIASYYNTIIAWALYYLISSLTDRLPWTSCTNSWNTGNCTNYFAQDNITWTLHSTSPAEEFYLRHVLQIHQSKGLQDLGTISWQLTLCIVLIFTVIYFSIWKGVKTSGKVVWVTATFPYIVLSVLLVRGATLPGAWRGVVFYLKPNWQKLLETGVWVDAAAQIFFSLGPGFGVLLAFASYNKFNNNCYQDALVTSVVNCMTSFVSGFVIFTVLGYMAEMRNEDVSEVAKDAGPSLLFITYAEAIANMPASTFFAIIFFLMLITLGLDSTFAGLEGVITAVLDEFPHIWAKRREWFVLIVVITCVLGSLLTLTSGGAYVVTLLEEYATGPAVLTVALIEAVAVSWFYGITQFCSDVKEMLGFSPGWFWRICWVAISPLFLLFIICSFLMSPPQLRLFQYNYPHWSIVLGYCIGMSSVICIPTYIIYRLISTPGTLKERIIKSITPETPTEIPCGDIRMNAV
Norepinephrine transporter (Rattus norvegicus), sequence (Q9WTR4 as listed by the source): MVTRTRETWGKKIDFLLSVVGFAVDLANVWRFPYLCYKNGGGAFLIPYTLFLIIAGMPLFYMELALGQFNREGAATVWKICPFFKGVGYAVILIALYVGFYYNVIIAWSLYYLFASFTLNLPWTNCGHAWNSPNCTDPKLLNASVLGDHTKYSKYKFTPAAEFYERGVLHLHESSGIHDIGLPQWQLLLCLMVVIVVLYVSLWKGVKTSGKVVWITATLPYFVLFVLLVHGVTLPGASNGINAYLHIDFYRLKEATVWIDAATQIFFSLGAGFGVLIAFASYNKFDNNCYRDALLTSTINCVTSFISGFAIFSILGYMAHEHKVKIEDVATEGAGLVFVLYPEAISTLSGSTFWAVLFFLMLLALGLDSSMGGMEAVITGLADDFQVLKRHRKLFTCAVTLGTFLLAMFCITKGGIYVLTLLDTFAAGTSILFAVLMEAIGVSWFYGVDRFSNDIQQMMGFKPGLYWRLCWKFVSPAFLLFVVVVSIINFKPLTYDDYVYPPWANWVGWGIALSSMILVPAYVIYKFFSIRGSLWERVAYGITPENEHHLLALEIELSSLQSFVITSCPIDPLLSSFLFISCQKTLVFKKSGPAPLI
Sodium-dependent dopamine transporter, sequence (P23977 whole entry): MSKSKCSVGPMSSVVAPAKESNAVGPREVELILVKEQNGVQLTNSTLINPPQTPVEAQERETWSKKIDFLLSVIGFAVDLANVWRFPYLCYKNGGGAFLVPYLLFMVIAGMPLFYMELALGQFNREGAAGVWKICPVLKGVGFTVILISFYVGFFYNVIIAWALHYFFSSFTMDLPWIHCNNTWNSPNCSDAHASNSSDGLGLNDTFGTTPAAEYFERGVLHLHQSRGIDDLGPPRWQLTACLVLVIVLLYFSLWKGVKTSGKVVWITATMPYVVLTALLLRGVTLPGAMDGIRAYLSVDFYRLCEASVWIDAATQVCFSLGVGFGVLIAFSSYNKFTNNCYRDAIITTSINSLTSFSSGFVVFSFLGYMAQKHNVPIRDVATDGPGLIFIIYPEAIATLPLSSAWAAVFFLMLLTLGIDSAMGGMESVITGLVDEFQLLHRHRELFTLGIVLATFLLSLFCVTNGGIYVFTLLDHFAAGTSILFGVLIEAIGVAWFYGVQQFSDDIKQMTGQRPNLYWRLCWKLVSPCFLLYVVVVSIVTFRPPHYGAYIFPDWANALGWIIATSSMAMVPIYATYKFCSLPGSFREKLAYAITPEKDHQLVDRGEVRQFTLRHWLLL
D(2) dopamine receptor, sequence (P61169 whole entry): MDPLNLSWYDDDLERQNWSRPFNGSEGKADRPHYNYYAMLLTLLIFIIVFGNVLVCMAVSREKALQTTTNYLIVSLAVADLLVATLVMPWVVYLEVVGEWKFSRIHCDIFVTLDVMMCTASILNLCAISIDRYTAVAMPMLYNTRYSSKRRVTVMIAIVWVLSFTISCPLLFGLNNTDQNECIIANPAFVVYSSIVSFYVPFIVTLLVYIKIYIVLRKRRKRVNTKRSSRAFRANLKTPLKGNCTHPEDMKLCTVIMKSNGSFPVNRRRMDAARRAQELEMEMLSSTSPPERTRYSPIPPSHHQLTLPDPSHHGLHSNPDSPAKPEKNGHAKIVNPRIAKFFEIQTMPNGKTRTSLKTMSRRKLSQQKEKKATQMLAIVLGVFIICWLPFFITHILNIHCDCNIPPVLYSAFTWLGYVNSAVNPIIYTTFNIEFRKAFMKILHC
D(2) dopamine receptor (Rattus norvegicus), sequence (P61169 whole entry): as above
Norepinephrine transporter, sequence (Q9WTR4 whole entry): as the sequence (Q9WTR4 as listed by the source) above
Sodium-dependent dopamine transporter (Rattus norvegicus), sequence (P23977 whole entry): as the sequence (P23977 whole entry) above
D(1A) dopamine receptor, sequence (P18901 whole entry): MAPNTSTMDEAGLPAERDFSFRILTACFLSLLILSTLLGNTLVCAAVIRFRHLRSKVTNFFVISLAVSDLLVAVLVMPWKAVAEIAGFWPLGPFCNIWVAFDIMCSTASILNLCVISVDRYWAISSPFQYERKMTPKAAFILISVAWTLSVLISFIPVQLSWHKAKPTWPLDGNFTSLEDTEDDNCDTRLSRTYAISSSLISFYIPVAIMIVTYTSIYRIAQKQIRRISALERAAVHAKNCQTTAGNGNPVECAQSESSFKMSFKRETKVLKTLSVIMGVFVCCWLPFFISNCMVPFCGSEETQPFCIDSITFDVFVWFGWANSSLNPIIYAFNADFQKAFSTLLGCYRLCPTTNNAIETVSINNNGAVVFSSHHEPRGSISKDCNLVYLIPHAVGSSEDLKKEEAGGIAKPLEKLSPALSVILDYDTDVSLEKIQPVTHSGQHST
D(1A) dopamine receptor (Rattus norvegicus), sequence (P18901 whole entry): as above

SMILES: Br.Oc1cc2c(cc1O)[C@@H]1CCCN1C[C@H]2c1ccccc1
inhibition [1]: 19% | Ki (D(1A) dopamine receptor): 0.064 µM | behavior (Mus musculus [5]): Partial stimulant | inhibition [14]: 0% | Inhibition (Rattus norvegicus [15]): 35% | inhibition [16]: 22% | ED50 (Mus musculus [7]; Mus musculus, read-out: ED50): > 60 mg/kg | ED50 (Mus musculus [9]; Mus musculus, read-out: ED50): > 60 mg/kg

SMILES: Br.c1ccc([C@H]2Cc3ccccc3[C@@H]3CCCN23)cc1
behavior (Mus musculus [5]): Weak | inhibition [17]: 11% | Inhibition (Rattus norvegicus [18]): 36% | ED50 (Mus musculus [7]; Mus musculus, read-out: ED50): ~30 mg/kg | ED50 (Mus musculus [9]; Mus musculus, read-out: ED50): ~3 mg/kg | inhibition [19]: -9%

SMILES: Br.Clc1ccccc1[C@@H]1CN2CCC[C@@H]2c2ccccc21 (stereo in doubt; 24b)
Ki [13]: 1.68 µM | Ki [11]: 0.163 µM | Ki [2]: 0.0359 µM | Ki (D(2) dopamine receptor): 0.415 µM | ED50 (Mus musculus [7]): 1.6 mg/kg | ED50 (Mus musculus [9]): 0.44 mg/kg

SMILES: c1ccc([C@H]2CN3CC[C@@H]4CCCC[C@@]43c3ccccc32)cc1
ED50 (Mus musculus [20]): inactive | behavior (Mus musculus [21]): Overt convulsant | inhibition [17]: 3% | ED50 (Mus musculus [22]): inactive | Inhibition (Rattus norvegicus [18]): 17% | inhibition [19]: 9%

Now from value to compound, other results behind:

inhibition [1]: 27% | Ki [2]: 0.0158 µM | inhibition [3]: 40% | inhibition [4]: 37% | inhibition [6]: 87% | inhibition [8]: 1% | Ki [10]: 0.00065 µM
SMILES: COc1cccc([C@@H]2CN3CCC[C@@H]3c3ccccc32)c1
behavior (Mus musculus [5]): Partial stimulant | ED50 (Mus musculus [7]; Mus musculus, read-out: ED50): ~0.2 mg/kg | ED50 (Mus musculus [9]; Mus musculus, read-out: ED50): 0.07 mg/kg

Ki [11]: 0.274 µM | Ki (D(2) dopamine receptor): 1.03 µM | Ki [12]: 0.142 µM
SMILES: CSc1ccc([C@@H]2CN3CCC[C@@H]3c3ccccc32)cc1 (stereo in doubt; (+)-48b)

Ki [13]: 0.775 µM | Ki [11]: 0.213 µM | Ki [12]: 0.939 µM
SMILES: CSc1ccc([C@@H]2CN3CCC[C@@H]3c3ccccc32)cc1 (stereo in doubt; (-)-48b)

Ki [13]: 1.03 µM | Ki [11]: 0.314 µM | Ki [12]: 0.208 µM
SMILES: CSc1ccc([C@@H]2CN3CCC[C@@H]3c3ccccc32)cc1 (stereo in doubt; 48b)
ED50 (Mus musculus [7]; Mus musculus, read-out: ED50): > 30 mg/kg | ED50 (Mus musculus [9]; Mus musculus, read-out: ED50): 0.3 mg/kg

Reference: ChEMBL document CHEMBL1123812, “Pyrroloisoquinoline antidepressants. 2. In-depth exploration of structure-activity relationships” (J Med Chem, 1987)
